Experiments:
[1] = Total clearance in healthy human subjects at 2 gram, iv administered in 5 mins infusion; type: ADME, organism-based; settings: in vivo
Summary of the method: (§1)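 Single-dose, single-centre, open, parallel-group trial in CF patients (n = 8) and healthy volunteers (n = 7). Each subject received 2 g ceftazidime by 5-min IV infusion; three CF patients received 1.5, 1 or 3 g instead. Venous plasma was sampled from 0 min to 12 h after the end of infusion. Drug was read at 275 nm (linear 0.6–200 mg/liter). Noncompartmental parameters were not body-size scaled.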

[2] = Mean residence time in cystic fibrosis patient at 2 gram, iv administered in 5 mins infusion; type: ADME, organism-based; settings: human, in vivo; summary of the method: as §1
[3] = Volume of distribution at steady state in cystic fibrosis patient at 2 gram, iv administered in 5 mins infusion; type: ADME, organism-based; settings: human, in vivo, read-out: Vdss; summary of the method: as §1
Homo sapiens [4] = assay: fT>MIC in cystic fibrosis patient at 6 gram/70kg, iv administered as 1 mg/l infusion every 8 hrs; type: functional
Summary of the method: (§2)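 Monte Carlo simulation from the population PK model, using allometric scaling by fat-free mass. All regimens gave 6 g per 70 kg WT daily, as 30-min infusions q8h or q6h, prolonged 4–5-h infusions, or continuous infusion. Protein binding was assumed to be 11%, so only the non-protein-bound fraction counts. The PK-PD breakpoint was the MIC with target-attainment probability ≥90%.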

Homo sapiens [5] = assay: fT>MIC in healthy human subjects at 6 gram/70kg, iv administered as 8 mg/l infusion every 8 hrs; type: functional; summary of the method: as §2
[6] = Terminal half life in cystic fibrosis patient at […], iv administered 20 mins infusion; type: ADME, organism-based; settings: human, in vivo, read-out: beta t1/2 (converted)
[7] = Cmax in healthy human subjects at 2 gram, iv administered in 5 mins infusion; type: ADME, organism-based; design: route intravenous; settings: in vivo; summary of the method: as §1
[8] = Renal clearance in healthy human subjects; type: ADME, organism-based, Kidney; settings: in vivo, read-out: CL_renal
Homo sapiens [9] = assay: Volume of distribution at steady state in healthy human subjects at 2 gram, iv administered in 5 mins infusion; type: ADME, organism-based; settings: in vivo; summary of the method: as §1
[10] = Terminal half life in healthy human subjects at 2 gram, iv administered in 5 mins infusion; type: ADME, organism-based; settings: in vivo, read-out: beta t1/2 (converted); summary of the method: as §1
Homo sapiens [11] = assay: fT>MIC in cystic fibrosis patient at 6 gram/70kg, iv administered as 6 mg/l infusion every 6 hrs; type: functional; summary of the method: as §2
[12] = Terminal half life in healthy human subjects at […], iv administered 20 mins infusion; type: ADME, organism-based; settings: in vivo, read-out: beta t1/2 (converted)
[13] = Total clearance in healthy human subjects at […], iv administered 20 mins infusion; type: ADME, organism-based; settings: in vivo
Homo sapiens [14] = assay: fT>MIC in healthy human subjects at 6 gram/70kg, iv administered as 4 mg/l infusion every 6 hrs; type: functional; summary of the method: as §2
[15] = Mean residence time in healthy human subjects at 2 gram, iv administered in 5 mins infusion; type: ADME, organism-based; settings: in vivo; summary of the method: as §1
[16] = Total clearance in juveline to adult cystic fibrosis patient; type: ADME, organism-based; settings: human, in vivo
[17] = Terminal half life in cystic fibrosis patient at 2 gram, iv administered in 5 mins infusion; type: ADME, organism-based; settings: human, in vivo, read-out: beta t1/2 (converted); summary of the method: as §1
[18] = Cmax in cystic fibrosis patient at 2 gram, iv administered in 5 mins infusion; type: ADME, organism-based; design: route intravenous; settings: human, in vivo; summary of the method: as §1
[19] = Total clearance in cystic fibrosis patient; type: ADME, organism-based; settings: human, in vivo
Homo sapiens [20] = assay: fT>MIC in cystic fibrosis patient at 6 gram/70kg, iv administered as 6 mg/l infusion
[21] = Renal clearance in cystic fibrosis patient; type: ADME, organism-based, Kidney; settings: human, in vivo; read-out: CL_renal
[22] = Total clearance in cystic fibrosis patient at 2 gram, iv administered in 5 mins infusion; type: ADME, organism-based; settings: human, in vivo; summary of the method: as §1
Homo sapiens [23] = assay: fT>MIC in healthy human subjects at 6 gram/70kg, iv administered as 12 mg/l infusion every 6 hrs; type: functional; summary of the method: as §2
Homo sapiens [24] = assay: fT>MIC in cystic fibrosis patient at 6 gram/70kg, iv administered as 2 mg/l infusion every 6 hrs; type: functional; summary of the method: as §2
Homo sapiens [25] = assay: fT>MIC in healthy human subjects at 6 gram/70kg, iv administered as 3 mg/l infusion every 8 hrs; type: functional; summary of the method: as §2
[26] = Total clearance in cystic fibrosis patient at […], iv administered 20 mins infusion; type: ADME, organism-based; settings: human, in vivo

In the case of `CC(C)(O/N=C(\C(=O)N[C@@H]1C(=O)N2C(C(=O)[O-])=C(C[n+]3ccccc3)CS[C@H]12)c1csc(N)n1)C(=O)O` [CEFTAZIDIME], the clearance [1] is reported as 110 mL/min, the MRT [2] is reported as 1.54 h and the Vd [3] is reported as 9.14 L. The “fT>MIC” value (Homo sapiens [4]) was “>=65%”, the “fT>MIC” value (Homo sapiens [5]) was “>=40%” and the half-life [6] was 1.5 h. The Cmax [7] was 210 µg/mL, the CL renal [8] was 100 mL/min and the Vdss (Homo sapiens [9]) was 14.3 L. For the same compound, the half-life [10] was 1.94 h, the “fT>MIC” value (Homo sapiens [11]) was “>=40%” and the half-life [12] was 1.76 h. For the same compound, the clearance [13] was 101 mL/min, the “fT>MIC” value (Homo sapiens [14]) was “>=65%” and the MRT [15] was 2.1 h. The clearance [16] was 133 mL/min, the half-life [17] was 1.48 h and the Cmax [18] was 445 µg/mL. The clearance [19] was 127 mL/min, the “fT>MIC” value (Homo sapiens [20]) was “>=40%” and the CL renal [21] was 125 mL/min. For the same compound, the clearance [22] was 89.5 mL/min, the “fT>MIC” value (Homo sapiens [23]) was “>=40%” and the “fT>MIC” value (Homo sapiens [24]) was “>=65%”. The “fT>MIC” value (Homo sapiens [25]) was “>=65%” and the clearance [26] was 142 mL/min.

Reference: ChEMBL document CHEMBL1240401, “Population pharmacokinetic comparison and pharmacodynamic breakpoints of ceftazidime in cystic fibrosis patients and healthy volunteers” (Antimicrob Agents Chemother, 2010)
